Type in all cases: functional
Holding throughout (details): 168 h

Assay [1] relates to Mycobacterium tuberculosis. As to the kind of experiment: Antitubercular activity against rifampin-resistant Mycobacterium tuberculosis H37Rv ATCC 27294 after 7 days by microplate alamar blue assay. In a few lines: (§1)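 12.8 mM DMSO stocks; two-fold dilutions in Middlebrook 7H12 broth, final 128 to 0.5 µM. Inoculum 2 × 10⁵ cfu/mL, 37 °C. On day 7, Tween 80 plus Alamar Blue added; fluorescence read (ex 530/em 590 nm) after 16-24 h more. MIC = lowest concentration giving ≥90% fluorescence drop versus bacteria-only controls; mean of two runs. RMP and INH positive controls.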

Assay [2] relates to Mycobacterium tuberculosis. As to the kind of experiment: Antitubercular activity against isoniazid-resistant Mycobacterium tuberculosis H37Rv ATCC 27294 after 7 days by microplate alamar blue assay. In a few lines: as §1
For assay [3], the system named is Mycobacterium tuberculosis. As to the kind of experiment: Antitubercular activity against streptomycin-resistant Mycobacterium tuberculosis H37Rv ATCC 27294 after 7 days by microplate alamar blue assay. The procedure, abridged:
as §1
(In general: Resazurin is reduced to fluorescent resorufin, in cell work by metabolically active cells.)

In brackets after ≈: the same amount, converted by molar mass.

As to `CCOC(=O)c1cc(-c2cccc(Oc3cc(C(F)(F)F)nc4ccccc34)c2)on1`, the minimum inhibitory concentration (MIC) (usually the lowest concentration found to suppress growth) came out at 1.27 µM (≈ 0.544 µg/mL) in assay [1], 1.63 µM (≈ 0.698 µg/mL) in assay [2] and 1.4 µM (≈ 0.6 µg/mL) in assay [3].

Take `CCOC(=O)c1cc(COc2cc(C(F)(F)F)nc3cc(C(F)(F)F)cc(C(F)(F)F)c23)on1`: the MIC in assay [1] came out at 0.99 µM (≈ 0.497 µg/mL); in assay [2], 0.98 µM (≈ 0.492 µg/mL); in assay [3], 1.55 µM (≈ 0.779 µg/mL).

As to `NNC(=O)c1ccncc1` [ISONIAZID], the MIC in assay [1] is 0.43 µM (≈ 0.059 µg/mL); in assay [2], above 128 µM; in assay [3], 0.45 µM (≈ 0.0617 µg/mL).

With `CO[C@H]1/C=C/O[C@@]2(C)Oc3c(C)c(O)c4c(O)c(c(/C=N/N5CCN(C)CC5)c(O)c4c3C2=O)NC(=O)/C(C)=C\C=C\[C@H](C)[C@H](O)[C@@H](C)[C@@H](O)[C@@H](C)[C@H](OC(C)=O)[C@@H]1C` [RIFAMPIN], the figures for the minimal inhibitory concentration (MIC) in assay [1], in assay [2] and in assay [3] were above 32 µM, 0.06 µM (≈ 0.0494 µg/mL) and 0.05 µM (≈ 0.0411 µg/mL), respectively.

On to `CN[C@@H]1[C@H](O[C@H]2[C@H](O[C@H]3[C@H](O)[C@@H](O)[C@H](N=C(N)N)[C@@H](O)[C@@H]3N=C(N)N)O[C@@H](C)[C@]2(O)C=O)O[C@@H](CO)[C@H](O)[C@H]1O` [STREPTOMYCIN], for which the MIC in assay [1] is 0.2 µM (≈ 0.116 µg/mL); in assay [2] it was 0.38 µM (≈ 0.221 µg/mL); in assay [3], above 32 µM.

(Values after ChEMBL document CHEMBL1153363, “Structure-activity relationships for a series of quinoline-based compounds active against replicating and nonreplicating Mycobacterium tuberculosis” (J Med Chem, 2009).)
